The source of these data is ChEMBL document CHEMBL3862013 (Bioorg Med Chem, 2016).

Data set [1] is described as follows: Cytotoxicity against human TZM-bl cells after 3 days by XTT assay. It is filed as toxicity, cell-based. Conditions: 72 h. An outline of the steps: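 Graded compound concentrations added to an equal volume of TZM-bl cells (10^5/ml) and incubated 3 days. XTT added, then formazan read at 450 nm after 4 h. CC50 derived from percent cytotoxicity; mean ± SD.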
(In general: Formazan colour is commonly taken as a measure of viable cells.)

Data set [2] has as its system Human immunodeficiency virus 1. The data set can be described thus: Antiviral activity against HIV1 3B assessed as inhibition of multi-cycle viral infection in human MT2 cells by measuring p24 production preincubated for 30 mins followed by addition of cells measured after 4 days by sandwich ELISA. It is filed as functional, cell-based. An outline of the steps: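 Overnight at 37 °C, then supernatant replaced with fresh medium. Day 4 post-infection, supernatants mixed with equal volume 5% Triton X-100 and p24 measured by sandwich ELISA. IC50 derived from percent inhibition of p24 production; mean ± SD.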

Data set [3] is described as follows: Cytotoxicity against human MT2 cells after 4 days by XTT assay. It is filed as toxicity, cell-based. The settings on record: mt2, 96 h. An outline of the steps:
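Run in parallel with the antiviral assay. Graded compound added to an equal volume of MT-2 cells (10^5 cells/ml) and incubated 4 days. XTT added, and soluble formazan read at 450 nm after 4 hours.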

Data set [4] can be described thus: Inhibition of HIV1 HXB2 Env-mediated cell-cell fusion using MAGI-CCR5 as target cells and HL2/3 as effector cells preincubated with target cells for 1 hr followed by effector cells addition measured after 24 hrs by beta-galactosidase reporter gene assay. Conditions: Human immunodeficiency virus 1, HXB2. (In a reporter assay the amount or activity of a reporter protein is the signal.)

For data set [5], the system named is Human immunodeficiency virus 1. The data set can be described thus: Inhibition of CD4-dependent CXCR4-tropic HIV1 3B cell to cell transmission using Ghost X4/R5 cells as target cells and H9 as effector cells assessed as p24 release incubated for 4 hrs by sandwich ELISA method. The class given is functional. Conditions: Human immunodeficiency virus 1, 3B. In general terms: In an ELISA, binding on a coated surface is turned into a signal by an enzyme label.

Data set [6] relates to Human immunodeficiency virus 1. The data set can be described thus: Antiviral activity against ENV pseudotyped HIV1 subtype A/D QA790.204I.ENV.C8. Conditions: Human immunodeficiency virus 1, subtype A/D QA790.204I.ENV.C8. The class given is functional.
In data set [7] the test system is Human immunodeficiency virus 1. The experiment in a line: Antiviral activity against ENV pseudotyped HIV1 subtype A/D QA790.204I.ENV.E2. The class given is functional. The settings on record: Human immunodeficiency virus 1, subtype A/D QA790.204I.ENV.E2.
The test system of data set [8] is Human immunodeficiency virus 1. The experiment in a line: Antiviral activity against ENV pseudotyped HIV1 subtype A/E AA058. The class given is functional. The settings on record: Human immunodeficiency virus 1, subtype A/E AA058.
Data set [9] relates to Human immunodeficiency virus 1. The experiment in a line: Antiviral activity against ENV pseudotyped HIV1 PRHPA4259 clone 7. The class given is functional. The settings on record: Human immunodeficiency virus 1, PRHPA4259 clone 7.
Data set [10] has as its system Human immunodeficiency virus 1. The experiment in a line: Antiviral activity against ENV pseudotyped HIV1 subtype C ZM233M.PB6. It is filed as functional. Conditions: Human immunodeficiency virus 1, subtype C ZM233M.PB6.
Data set [11] deals with Human immunodeficiency virus 1. The data set can be described thus: Antiviral activity against ENV pseudotyped HIV1 subtype D QD435.100M.ENV.B5. It is filed as functional. Conditions: Human immunodeficiency virus 1, subtype D QD435.100M.ENV.B5.
For data set [12], the system named is Vesicular stomatitis virus. The data set can be described thus: Antiviral activity against G-glycoprotein expressing VSV. It is filed as functional.
The subject of data set [13] is Human immunodeficiency virus 1. The data set can be described thus: Antiviral activity against X4 tropic HIV1 HXB2 assessed as inhibition of single cycle viral infection in human TZM-bl cells preincubated for 30 mins followed by addition of cells measured after 3 days by luciferase reporter gene assay. The class given is functional, cell-based.
Data set [14] has as its system Human immunodeficiency virus 1. The experiment in a line: Inhibition of CD4-dependent CCR5-tropic HIV1 ADA cell to cell transmission using Ghost X4/R5 cells as target cells and MOLT4 as effector cells assessed as p24 release incubated for 4 hrs by sandwich ELISA method. The class given is functional, cell-based. Conditions: Human immunodeficiency virus 1, ADA, MOLT-4, 4 h.

Setting [15] is: Human immunodeficiency virus 1, 3B, MT2.
The mark [16] stands for this setting: Human immunodeficiency virus 1, HXB2, TZM-bl.

pIC50: −log10 of the molar value.

The term CC50 denotes the concentration that lowers cell viability or growth by half. Read a low CC50 as greater toxicity to the cells. Broadly, the pIC50 is −log10 of the IC50, conventionally taken in molar units. Turning to `Cc1nc([C@H](NC(=O)c2ccc(-c3ccc(Cl)cc3)[nH]2)[C@@H]2CCCCN2)sc1CO`, the cytotoxic concentration (CC50) in data set [1] was determined as 23.6 µM; in data set [3] it was 24.8 µM. For the same molecule, the pIC50 is 6.07 in data set [2] (setting [15]); 5.05 in data set [4]; 5.06 in data set [5]; 5.82 in [6]; 6.15 in data set [7]; 5.36 in data set [8]. The pIC50 was 5.85 in data set [9], 5.77 in data set [10], 5.80 in data set [11] and 5.15 in [12].
In the case of `Cc1ccc(-c2ccc(C(=O)NC(c3nc(C)c(CO)[nH]3)C3CCCCN3)[nH]2)cc1F` (stereo in doubt; 37B), the pIC50 in data set [13] (tzm-bl) was 4.77; in data set [2] (mt2) it was 4.65. The values for the CC50 in [1] and in data set [3] (96 h) were 34.5 µM and 37.1 µM, respectively.
As to `Cc1nc([C@@H](CN)NC(=O)c2ccc(-c3ccc(Cl)c(F)c3)[nH]2)sc1CO`, the CC50 in [1] came to 26 µM; in data set [3] it was 22.7 µM.
Take `Cc1ccc(-c2ccc(C(=O)N[C@@H](c3nc(C)c(CCO)s3)[C@@H]3CCCCN3)[nH]2)cc1F`: the pIC50 is 5.20 in data set [13] (setting [16]) and 5.52 in data set [2] (setting [15]). Also, the CC50 in data set [1] amounted to 15.3 µM; in [3], 21.2 µM.
For `Cc1nc([C@H](NC(=O)c2ccc(-c3ccc(Cl)cc3)[nH]2)[C@@H]2CCCCN2)sc1CCO`, the pIC50 in data set [13] (setting [16]) is 5.24; in data set [2] (setting [15]) it was 5.34. The CC50 in data set [1] came to 15.4 µM; in [3] it was 21 µM.
On to `Cc1ccc(-c2ccc(C(=O)N[C@H](c3nc(C)c(CCO)s3)[C@@H]3CCCCN3)[nH]2)cc1F`, for which the pIC50 is 4.97 in data set [13] (setting [16]) and 5.21 in [2] (setting [15]). Besides, the CC50 in [1] worked out at 28.8 µM; in data set [3] it was 29.7 µM.
`Cc1nc([C@@H](NC(=O)c2ccc(-c3ccc(Cl)c(F)c3)[nH]2)[C@@H]2CCCCN2)sc1CCO`: the pIC50 was 5.12 in [13] (setting [16]) and 5.47 in data set [2] (setting [15]). The results for the CC50 in data set [1] and in [3] were 16.1 µM and 16.9 µM, respectively.
`Cc1ccc(-c2ccc(C(=O)NC(c3nc(C)c(CO)[nH]3)C3CCCCN3)[nH]2)cc1F` (stereo in doubt; 37A): the pIC50 in [13] (setting [16]) was 5.03; in [2] (setting [15]) it was 4.89. Further, the CC50 was found to be 33.3 µM in data set [1] and 28.4 µM in data set [3] (96 h).
For `Cc1ccc(-c2ccc(C(=O)N[C@@H](c3nc(C)c(CCCO)s3)[C@@H]3CCCCN3)[nH]2)cc1F`, the results for the pIC50 in data set [13] (setting [16]) and in [2] (setting [15]) were 5.10 and 5.13, respectively. Also, the values for the CC50 in data set [1] and in data set [3] were 17 µM and 20.6 µM, respectively.
Take `Cc1nc([C@H](NC(=O)c2ccc(-c3ccc(Cl)c(F)c3)[nH]2)[C@H]2CCCCN2)sc1CO`: the pIC50 in [13] (setting [16]) was 5.49; in data set [2] (setting [15]), 5.59. Besides, the 50% cytotoxic concentration (CC50) in data set [1] was 17.4 µM; in data set [3], 26 µM.
On the same counts, the results for `Cc1ccc(-c2ccc(C(=O)N[C@@H](c3nc(C)c(CO)s3)[C@@H]3CCCCN3)[nH]2)cc1F` are 5.42, 5.80, 19.2 µM and 28.2 µM.
For `Cc1ccc(-c2ccc(C(=O)N[C@@H](CN)c3nc(C)c(CO)s3)[nH]2)cc1F` the same measures were 5.77, 6.04, 35 µM and 31.6 µM.
As for `Cc1nc(C(NC(=O)c2ccc(-c3ccc(Cl)cc3)[nH]2)C2CCCCN2)[nH]c1CO` (stereo in doubt; 35A), the pIC50 is 4.85 in data set [13] (setting [16]) and 4.99 in data set [2] (setting [15]). The values for the CC50 in data set [1] and in data set [3] (96 h) were 30 µM and 36.6 µM, respectively.
Consider `Cc1nc([C@H](CN)NC(=O)c2ccc(-c3ccc(Cl)cc3)[nH]2)sc1CO`, for which the figures for the CC50 in [1] and in [3] were 33.6 µM and 25.8 µM, respectively. Further, the pIC50 in [4] is 4.92; in data set [14], 4.52.
Regarding `Cc1nc(C(NC(=O)c2ccc(-c3ccc(Cl)c(F)c3)[nH]2)C2CCCCN2)[nH]c1CO` (stereo in doubt; 36A), the pIC50 in data set [13] (setting [16]) is 5.06; in data set [2] (mt2), 4.97. The results for the CC50 in data set [1] and in [3] (96 h) were 26.7 µM and 31.1 µM, respectively.
For the molecule `Cc1ccc(-c2ccc(C(=O)N[C@H](c3nc(C)c(CO)s3)[C@@H]3CCCCN3)[nH]2)cc1F`, the pIC50 in data set [13] (setting [16]) was 5.57; in data set [2] (setting [15]), 5.52. Further, the CC50 in data set [1] was 18 µM; in [3], 16.1 µM.
Consider `Cc1nc(C(NC(=O)c2ccc(-c3ccc(Cl)c(F)c3)[nH]2)C2CCCCN2)[nH]c1CO` (stereo in doubt; 36B), for which the pIC50 is 4.80 in data set [13] (tzm-bl) and 4.64 in data set [2] (mt2). Moreover, the CC50 in data set [1] was found to be 30.7 µM; in data set [3] (96 h), 36.4 µM.
In the case of `Cc1nc([C@@H](CN)NC(=O)c2ccc(-c3ccc(Cl)cc3)[nH]2)sc1CO`, the CC50 is 34.1 µM in data set [1] and 28.2 µM in data set [3].
With `Cc1nc(C(NC(=O)c2ccc(-c3ccc(Cl)cc3)[nH]2)C2CCCCN2)[nH]c1CO` (stereo in doubt; 35B), the pIC50 in data set [13] (tzm-bl) was 4.80; in [2] (mt2), 4.74. The CC50 in data set [1] stood at 33.8 µM; in data set [3] (96 h) it was 45.2 µM.
With `Cc1nc([C@@H](NC(=O)c2ccc(-c3ccc(Cl)c(F)c3)[nH]2)[C@H]2CCCCN2)sc1CO`, the pIC50 in data set [13] (setting [16]) is 5.52; in data set [2] (setting [15]) it was 5.80. Also, the CC50 amounted to 15.2 µM in [1] and 17.2 µM in data set [3].
On the same counts, the results for `Cc1nc([C@H](NC(=O)c2ccc(-c3ccc(Cl)cc3)[nH]2)[C@@H]2CCCCN2)sc1CCCO` are 5.12, 5.24, 13.7 µM and 19 µM.
`Cc1nc([C@@H](NC(=O)c2ccc(-c3ccc(Cl)cc3)[nH]2)[C@@H]2CCCCN2)sc1CCO`: the pIC50 in data set [13] (setting [16]) was 5.05; in data set [2] (setting [15]), 5.70. Further, the values for the CC50 in data set [1] and in [3] were 17.3 µM and 26.8 µM, respectively.
As to `Cc1ccc(-c2ccc(C(=O)N[C@H](CN)c3nc(C)c(CO)s3)[nH]2)cc1F`, the pIC50 is 5.96 in data set [13] (setting [16]) and 6.19 in data set [2] (setting [15]). Besides, the CC50 in [1] was found to be 26.2 µM; in [3], 24.3 µM.
Turning to `Cc1nc([C@H](NC(=O)c2ccc(-c3ccc(Cl)c(F)c3)[nH]2)[C@@H]2CCCCN2)sc1CCCO`, the pIC50 in data set [13] (setting [16]) was 5.29; in data set [2] (setting [15]), 5.35. Moreover, the CC50 in [1] was determined as 8.2 µM; in [3], 12.6 µM.
For `Cc1nc([C@H](CN)NC(=O)c2ccc(-c3ccc(Cl)c(F)c3)[nH]2)sc1CO`, the CC50 came out at 40.5 µM in data set [1] and 30.5 µM in data set [3]. The molecule further had a pIC50 in data set [4] of 4.82.
As for `Cc1nc([C@H](NC(=O)c2ccc(-c3ccc(Cl)c(F)c3)[nH]2)[C@@H]2CCCCN2)sc1CCO`, the pIC50 in data set [13] (setting [16]) was 5.10; in data set [2] (setting [15]), 5.54. The CC50 in data set [1] turned out to be 15.1 µM; in data set [3], 16.8 µM.
